Results gathered from unrelated publications.
Protocols differ between the studies behind these lines.
Target: Ephrin type-A receptor 2 (EPHA2, Homo sapiens, UniProt P29317)

O=C(NCc1ncc(C(F)(F)F)cc1Cl)c1ccc2c(c1)C1(CCS(=O)(=O)CC1)[C@@H](C1CC1)N2S(=O)(=O)c1ccc(F)cc1 — remaining binding (cell-free assay, competition with immobilised ligand; 1 µM): 84%
C[C@@H](c1ccc(-n2cnc3c(N)ncnc32)cc1)N1CCc2nn(C)c(Cc3ccccc3)c2C1=O — remaining binding (binding, competition with immobilised ligand; 0.1 µM): 100%
CC(C)(C)c1ccc(-c2nc(CBr)nn2-c2cccc(O)c2)cc1 — remaining binding (cell-free assay, competition with immobilised ligand; 10 µM): 89%
C[C@H](c1ccc(F)cc1)N(Cc1cccc(C(=O)O)c1)C(=O)c1cnc2ccccc2c1 — remaining binding (cell-free assay, competition with immobilised ligand; 1 µM): 100%
CN(CCCC(F)(F)F)c1nccc(-c2cnn3ncccc23)n1 — remaining binding (binding; 1 µM): 82%
COc1cnc(Nc2cccc(S(N)(=O)=O)c2)nc1N1CCN(c2ccccc2)CC1 — remaining binding (binding, competition with immobilised ligand; 1 µM): 100%
CS(=O)(=O)c1cc(C2(NC(=O)c3cncc4c3cnn4-c3ccc(F)cc3)CC2)ccn1 — remaining binding (cell-free assay, competition with immobilised ligand; 1 µM): 100%
CC1CCCN1c1nccc(-c2cnn3ncccc23)n1 (stereo not shown) — remaining binding (binding; 1 µM): 99%
CCC(=N\O)/C(C)=C/c1ccc(F)cc1 — remaining binding (cell-free assay, competition with immobilised ligand; 1 µM): 84%
CN(c1nccc(-c2cnn3ncccc23)n1)C1CC1 — remaining binding (binding; 1 µM): 99%
O=C(NCCCN1CCOCC1)c1ccc(Nc2nccc(-c3cc4ccccc4s3)n2)cc1 — remaining binding (binding, competition with immobilised ligand; 1 µM): 72%
C[C@H](c1ccnc(Nc2nc3ccc(-c4cc(N(C)C)ncn4)cc3[nH]2)c1)N1CCN(C(=O)CC(F)(F)F)CC1 — remaining binding (cell-free assay, competition with immobilised ligand; 0.1 µM): 100%
N#Cc1ccccc1CSc1nnc2c(n1)[nH]c1ccccc12 — remaining binding (binding, competition with immobilised ligand; 10 µM): 87%
CN(C)c1ncc(F)c(-c2cnn3ncccc23)n1 — remaining binding (binding; 1 µM): 80%
O=C(c1ccc(Nc2ncc(Cl)c(-c3ccc(Cl)s3)n2)cc1)N1CCC(N2CCCC2)CC1 — remaining binding (binding, competition with immobilised ligand; 1 µM): 100%
C[C@H]1CCN(c2nccc(-c3cnn4ncccc34)n2)C1 — remaining binding (binding; 1 µM): 100%
O=C(Nc1c[nH]nc1C(=O)NC1CCNCC1)c1cc(F)cc(F)c1 — remaining binding (binding, competition with immobilised ligand; 1 µM): 100%
Cn1nc(C(=O)NCc2ccc(C(=O)O)cc2)cc1-c1ccc2[nH]ccc2c1 — remaining binding (cell-free assay, competition with immobilised ligand; 0.1 µM): 95%
CN(C)c1nccc(-c2cnn3ncccc23)n1 — remaining binding (binding; 1 µM): 85%
O=C(c1ccc(Nc2nccc(-c3cc4ccccc4s3)n2)cc1)N1CCC(N2CCCC2)CC1 — remaining binding (binding, competition with immobilised ligand; 1 µM): 65%
C[C@@H]1CN(c2ccc3ncc(-c4ccc5[nH]nc(C6CC6)c5c4)n3n2)C[C@H](C)O1 — remaining binding (binding, competition with immobilised ligand; 50 nM): 86%
C[C@@H]1CN(c2cc(-c3n[nH]c4ccc(OC5(C)CC5)cc34)ncn2)C[C@H](C)O1 — remaining binding (cell-free assay, competition with immobilised ligand; 0.1 µM): 72%
CCN1CCN(Cc2ccc(C(=O)Nc3ccc(C)c(Oc4ccc5c(c4)CC(=O)N5)c3)cc2C(F)(F)F)CC1 — remaining binding (binding, competition with immobilised ligand; 1 µM): 73%
Cc1noc([C@H]2C[C@@H](c3ccc(C(F)(F)F)cc3)CN(C(=O)N3CCS(=O)(=O)C3)C2)n1 — remaining binding (cell-free assay, competition with immobilised ligand; 1 µM): 100%
N[C@H]1CCN(c2nccc(-c3cnn4ncccc34)n2)C1 — remaining binding (binding; 1 µM): 87%
